Data as given in ChEMBL document CHEMBL4354873, “Rationally Designed Small-Molecule Inhibitors Targeting an Unconventional Pocket on the TLR8 Protein-Protein Interface” (J Med Chem, 2020).
Activity calls are given as the source filed them. The calls are words filed in the database; no cut-off is given here.

Assays:
Toll-like receptor 8 = biological target: T1, Toll-like receptor 8 (Homo sapiens, UniProt Q9NR97); assay: Inhibition of human TLR8 expressed in HEK-Blue cells assessed as inhibition of R848-induced NF-kappaB activation measured after 24 hrs by quanti-blue based SEAP reporter gene assay; assay type: cell-based
T1 sequence (Q9NR97 whole entry): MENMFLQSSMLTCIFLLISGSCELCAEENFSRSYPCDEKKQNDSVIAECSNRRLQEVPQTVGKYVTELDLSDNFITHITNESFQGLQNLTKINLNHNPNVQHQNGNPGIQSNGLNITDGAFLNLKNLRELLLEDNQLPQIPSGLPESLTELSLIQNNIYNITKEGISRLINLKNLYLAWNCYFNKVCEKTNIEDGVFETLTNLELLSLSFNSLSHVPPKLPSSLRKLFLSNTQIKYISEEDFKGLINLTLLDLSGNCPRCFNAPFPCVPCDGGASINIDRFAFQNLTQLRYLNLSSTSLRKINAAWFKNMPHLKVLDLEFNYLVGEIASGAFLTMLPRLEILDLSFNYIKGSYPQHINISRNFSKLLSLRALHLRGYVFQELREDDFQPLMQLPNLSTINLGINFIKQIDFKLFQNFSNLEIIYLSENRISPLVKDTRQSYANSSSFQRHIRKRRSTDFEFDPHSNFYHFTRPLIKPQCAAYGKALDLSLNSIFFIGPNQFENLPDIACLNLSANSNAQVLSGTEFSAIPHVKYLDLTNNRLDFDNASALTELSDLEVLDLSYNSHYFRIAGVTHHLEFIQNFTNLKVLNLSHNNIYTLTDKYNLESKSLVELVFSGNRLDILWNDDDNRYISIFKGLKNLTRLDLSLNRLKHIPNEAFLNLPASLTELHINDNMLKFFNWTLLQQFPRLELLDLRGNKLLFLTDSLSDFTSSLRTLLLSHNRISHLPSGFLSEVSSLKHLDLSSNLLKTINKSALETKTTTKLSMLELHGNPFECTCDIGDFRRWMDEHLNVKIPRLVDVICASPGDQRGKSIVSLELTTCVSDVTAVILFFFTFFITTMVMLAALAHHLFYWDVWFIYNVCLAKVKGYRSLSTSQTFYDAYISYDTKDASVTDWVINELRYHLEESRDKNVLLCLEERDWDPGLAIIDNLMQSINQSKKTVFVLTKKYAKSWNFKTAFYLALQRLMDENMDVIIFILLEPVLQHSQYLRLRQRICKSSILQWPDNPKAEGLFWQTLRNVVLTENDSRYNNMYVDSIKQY

[1] = Cytotoxicity against HEK-Blue cells expressing human TLR8 assessed as reduction in cell viability measured after 24 hrs by CCK8 assay; assay type: cell-based
Summary of the method: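 CCK-8 viability: compounds incubated 24 h at 37 °C with HEK-Blue TLR8 cells (4 × 10⁴ cells/well) or PBMCs (3 × 10⁶ cells/mL). CCK-8 was added at 1:10 for up to 2 h, then absorbance read at 450 nm. Values normalized to untreated cells as 100% survival.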

[2] = biological target: T2, Toll-like receptor 8 (Homo sapiens) (UniProt Q9NR97); assay: Inhibition of human TLR8 expressed in HEK-Blue cells assessed as inhibition of R848-induced TNFalpha mRNA level at 1 uM measured after 8 hrs by Trizol reagent based qRT-PCR analysis; assay type: cell-based
T2 sequence (whole entry): T1 sequence (Q9NR97 whole entry)
Summary of the method: (§1)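 RT-qPCR: HEK-Blue TLR8 cells seeded at 1 × 10⁶/well and grown 24 h, then switched to serum-free medium. Treated with R848 4 µg/mL ± compound 1 µM for 8 h. Total RNA extracted with TRIzol, reverse transcribed, TNF-α and IL-8 mRNA quantified. Three independent biological replicates, mean ± s.d.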

[3] = biological target: T2, Toll-like receptor 8 (Homo sapiens); assay: Inhibition of human TLR8 expressed in HEK-Blue cells assessed as inhibition of R848-induced IL-8 mRNA level at 1 uM measured after 8 hrs by Trizol reagent based qRT-PCR analysis; assay type: cell-based; summary of the method: as §1
[4] = biological target: T2, Toll-like receptor 8 (Homo sapiens); assay: Inhibition of TLR8 in human PBMC assessed as reduction in R848-induced TNFalpha production measured after 24 hrs by ELISA
Summary of the method: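 PBMCs from healthy donors isolated by density gradient centrifugation and cultured at once at 3 × 10⁶ cells/mL in RPMI 1640. Cells received R848 and varying compound concentrations for 24 h. Supernatants spun 10 min at 4 °C, frozen at −80 °C, and TNF-α measured by ELISA.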

Row | IC50 (Toll-like receptor 8) [µM] | Structure (SMILES) | Activity [1] | also measured
1 | > 20 | NC(=O)Sc1nnc(CCCO)n1-c1ccc(Cl)cc1Cl |  | 
2 |  | Fc1cccc(-n2c(SCc3c(Cl)cccc3Cl)nnc2C2CC2)c1 | Non-Toxic | 
3 |  | CSc1nnc(CCCO)n1-c1ccc(Cl)cc1Cl | Non-Toxic | 
4 | > 20 | NC(=O)CSc1nnc(CCCO)n1-c1ccc(Cl)cc1Cl |  | 
5 | > 20 | CSc1nnc(CCCO)n1-c1cccnc1 |  | 
6 | > 20 | OCCCc1nnc(S)n1-c1ccc(Cl)cc1Cl |  | inhibition [2]: inactive; inhibition [3]: inactive; inhibition [4]: inactive
7 |  | Cc1nc(-c2nnc(SCc3ccccc3)n2-c2cccc(F)c2)cs1 | Non-Toxic | 
8 | > 20 | CSc1nnc(CCCO)n1C1CCCCC1 |  | 
9 | 9 | CSc1nnc(O)n1-c1ccc(Cl)cc1Cl |  | 
